Values after ≈ are worked out from the molar mass of the structure shown.
Columns and labels:
Assay type in all cases: functional
[1] = tested on: Candida albicans; assay: In vitro antifungal activity against 40 strains of Candida albicans at pH 5.8; (range is from 0.25 to 64)
Outline: (§1)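 Broth serial-dilution MIC against 40 clinical C. albicans isolates from hospitalized patients, grown in Sabouraud broth at pH 7.2 or 5.8. Cells were pre-grown 18 h at 37 °C, inoculated at 10³/mL, and read at 24 h, 37 °C. Doubling dilutions ran 0.25–256 μg/mL from a DMSO/water solution. MIC was the lowest concentration with no visible growth against a DMSO/water blank.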

[2] = tested on: Candida; assay: Tested In vitro for antifungal activity against Candida species. at pH 7.2; (percent of resistant species at 256 ug/mL)
Outline: (§2)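 Broth serial-dilution test in Sabouraud broth at pH 7.2 or 5.8, against 3 fresh clinical non-albicans isolates (two C. glabrata, one C. krusei). Inocula were 10³/mL, pre-grown 18 h at 37 °C. Compound was twofold-diluted over 0.25–256 µg/mL and read at 24 h, 37 °C for visible growth.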

[3] = tested on: Candida; assay: Tested in vitro for antifungal activity against Candida species. at pH 5.8 (percent of resistant species at 256 ug/mL); outline: as §2
[4] = tested on: Candida albicans; assay: In vitro antifungal activity against 40 strains of Candida albicans at pH 5.8; outline: as §1
[5] = molecular target: Lanosterol 14-alpha demethylase (Candida albicans (strain SC5314 / ATCC MYA-2876) (Yeast), UniProt P10613); assay: Anticandida activity- (MIC90 compound) / (MIC90 bifonazole)
Chain of Lanosterol 14-alpha demethylase (P10613 whole entry): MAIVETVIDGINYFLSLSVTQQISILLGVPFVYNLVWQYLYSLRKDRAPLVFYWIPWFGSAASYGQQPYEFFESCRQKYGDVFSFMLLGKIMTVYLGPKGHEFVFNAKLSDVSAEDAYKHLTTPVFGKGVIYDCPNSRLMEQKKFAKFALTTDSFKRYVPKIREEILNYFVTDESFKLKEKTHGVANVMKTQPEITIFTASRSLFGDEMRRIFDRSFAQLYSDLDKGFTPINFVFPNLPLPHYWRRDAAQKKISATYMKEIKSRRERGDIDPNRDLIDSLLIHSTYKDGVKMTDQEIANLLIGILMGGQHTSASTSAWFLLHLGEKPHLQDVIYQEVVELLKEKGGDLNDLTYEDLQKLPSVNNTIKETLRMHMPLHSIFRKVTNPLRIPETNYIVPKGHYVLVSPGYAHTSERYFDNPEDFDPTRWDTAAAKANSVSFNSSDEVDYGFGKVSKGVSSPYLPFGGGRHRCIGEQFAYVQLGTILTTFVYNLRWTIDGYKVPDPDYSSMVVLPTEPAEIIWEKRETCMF

[6] = tested on: Candida albicans; assay: In vitro antifungal activity against 40 strains of Candida albicans at pH 5.8; (percent of resistant species at 256 ug/mL)
Outline: (§3)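 Broth serial-dilution test in Sabouraud broth at pH 7.2 or 5.8, against 40 fresh clinical C. albicans isolates from hospitalized patients. Inocula were 10³/mL, pre-grown 18 h at 37 °C in Sabouraud dextrose broth. Compound from a DMSO/water stock was twofold-diluted over 0.25–256 µg/mL. Visible growth was read at 24 h, 37 °C.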

[7] = tested on: Candida albicans; assay: In vitro antifungal activity against 40 strains of Candida albicans at pH 7.2; (percent of resistant species at 256 ug/mL); outline: as §3
[8] = tested on: Candida albicans; assay: In vitro antifungal activity against 40 strains of Candida albicans at pH 7.2; minimum inhibitory concentration (range is from 1 to 32); outline: as §1
[9] = tested on: Candida; assay: Tested In vitro for antifungal activity against Candida species. at pH 7.2; (range is from 2 to 32)
Outline: (§4)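 Liquid serial-dilution MIC against 3 freshly isolated clinical Candida strains (two C. glabrata, one C. krusei) in Sabouraud broth at pH 7.2 or 5.8. Inoculum was 10³/mL after 18 h pre-culture at 37 °C, read at 24 h, 37 °C. Range was 0.25–256 μg/mL. Endpoint was no visible growth versus a DMSO/water blank.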

[10] = tested on: Candida; assay: Tested in vitro for antifungal activity against Candida species. at pH 5.8 (range is from 4 to 16); outline: as §4
[11] = tested on: Candida; assay: Tested In vitro for antifungal activity against Candida species. at pH 7.2; outline: as §4
[12] = tested on: Candida; assay: Tested in vitro for antifungal activity against Candida species. at pH 5.8; outline: as §4
[13] = tested on: Candida albicans; assay: In vitro antifungal activity against 40 strains of Candida albicans at pH 7.2; outline: as §1
[14] = tested on: Candida albicans; assay: In vitro antifungal activity against 40 strains of Candida albicans at pH 5.8; value ranges from 256 to >256; outline: as §1
[15] = tested on: Candida albicans; assay: In vitro antifungal activity against 40 strains of Candida albicans at pH 5.8 (percent of resistant species at 256 ug/mL); outline: as §3
[16] = tested on: Candida albicans; assay: In vitro antifungal activity against 40 strains of Candida albicans at pH 7.2; value ranges from 128 to >256; outline: as §1
[17] = tested on: Candida; assay: Tested In vitro for antifungal activity against Candida species. at pH 7.2 (percent of resistant species at 256 ug/mL); outline: as §2
[18] = tested on: Candida albicans; assay: In vitro antifungal activity against Candida albicans (40 strains) at pH 7.2; (percent of resistant species at 256 ug/mL); outline: as §3
[19] = tested on: Candida albicans; assay: In vitro antifungal activity against 40 strains of Candida albicans at pH 5.8; value ranges from 128 to >256.; outline: as §1
[20] = tested on: Candida; assay: Tested in vitro for antifungal activity against Candida species. at pH 5.8; (percent of resistant species at 256 ug/mL); outline: as §2
[21] = tested on: Candida; assay: Tested in vitro for antifungal activity against Candida species. at pH 7.2; (percent of resistant species at 256 ug/mL); outline: as §2
[22] = tested on: Candida albicans; assay: In vitro antifungal activity against 40 strains of Candida albicans at pH 7.2; minimum inhibitory concentration value ranges from 128 to >256; outline: as §1
[23] = tested on: Candida; assay: Tested in vitro for antifungal activity at pH 5.8; range is >250
Outline: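 Serial two-fold broth dilution was run in Sabouraud broth at pH 5.8 over 0.25–256 µg/mL, against clinical Candida isolates (40 C. albicans; 2 C. glabrata plus 1 C. krusei). Inoculum was 10³/mL after 18 h pre-culture at 37 °C. No visible growth versus a DMSO/water blank was read at 24 h, 37 °C; the range spans per-strain MICs.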

[24] = tested on: Candida; assay: Tested in vitro for antifungal activity against Candida species. at pH 7.2
Outline: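 Fresh clinical isolates (two C. glabrata, one C. krusei) were pre-grown 18 h at 37 °C in Sabouraud dextrose broth. Broth double-dilution was run in Sabouraud broth at pH 5.8 or 7.2 over 0.25–256 µg/mL from a DMSO/water stock, with 10³/mL inoculum.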

[25] = tested on: Candida albicans; assay: IIn vitro antifungal activity against 40 strains of Candida albicans at pH 7.2; minimum inhibitory concentration (range is from 2 to 64); outline: as §1
[26] = tested on: Candida albicans; assay: TIn vitro antifungal activity against 40 strains of Candida albicans at pH 5.8; (range is from 4 to 64); outline: as §1
[27] = tested on: Candida; assay: Tested In vitro for antifungal activity against Candida species. at pH 7.2; (range is from 1 to 32); outline: as §4
[28] = tested on: Candida; assay: Tested in vitro for antifungal activity against Candida species. at pH 5.8 (range is from 8 to 256); outline: as §4

SMILES	Resistance [2]	Resistance [3]	MIC [4]	MIC50 [4]	MIC90 [4]	Ratio [5]	Resistance [6]	Resistance [7]	MIC [11]	MIC50 [11]	MIC90 [11]	MIC [12]	MIC50 [12]	MIC90 [12]	MIC [13]	MIC50 [13]	MIC90 [13]	other results
Clc1ccc([C@H](c2c[nH]cc2-c2ccc(-n3cccc3)cc2)n2ccnc2)c(Cl)c1	0%	0%	3.95 µg/mL (≈ 9.12 µM)	2 µg/mL (≈ 4.62 µM)	4 µg/mL (≈ 9.23 µM)	0.72	0%	0%	14.1 µg/mL (≈ 32.6 µM)	4 µg/mL (≈ 9.23 µM)	32 µg/mL (≈ 73.8 µM)	9.3 µg/mL (≈ 21.5 µM)	8 µg/mL (≈ 18.5 µM)	16 µg/mL (≈ 36.9 µM)	4.4 µg/mL (≈ 10.2 µM)	2 µg/mL (≈ 4.62 µM)	4 µg/mL (≈ 9.23 µM)	Range [1]: 64 µg/mL; Range [8]: 32 µg/mL; Range [9]: 32 µg/mL; Range [10]: 16 µg/mL
CC(C)(C)c1ccc(-c2c[nH]cc2[C@@H](c2ccc(Cl)cc2Cl)n2ccnc2)cc1	–	100%	256 µg/mL (≈ 603 µM)	> 256 µg/mL	> 256 µg/mL	47	–	–	–	> 256 µg/mL	> 256 µg/mL	–	> 256 µg/mL	> 256 µg/mL	165 µg/mL (≈ 388 µM)	> 256 µg/mL	> 256 µg/mL	Range [14]: >256 µg/mL; Resistance [15]: 97%; Range [16]: >256 µg/mL; Resistance [17]: 100%; Range [11]: >256 µg/mL; Range [12]: >256 µg/mL; Resistance [18]: 80%
Clc1ccc(-c2c[nH]cc2[C@@H](c2ccc(Cl)cc2Cl)n2cncn2)cc1	–	–	209 µg/mL (≈ 519 µM)	> 256 µg/mL	> 256 µg/mL	49	68%	97%	–	–	–	–	> 256 µg/mL	> 256 µg/mL	128 µg/mL (≈ 317 µM)	> 256 µg/mL	> 256 µg/mL	Range [19]: >256 µg/mL; Resistance [20]: 100%; Resistance [21]: 100%; Range [22]: >256 µg/mL; Range [23]: >256 µg/mL; MIC50 [24]: > 256 µg/mL; MIC90 [24]: > 256 µg/mL; Range [24]: >256 µg/mL
N#Cc1ccc(-c2c[nH]cc2[C@H](c2ccc(Cl)cc2Cl)n2ccnc2)cc1	0%	0%	41.3 µg/mL (≈ 105 µM)	8 µg/mL (≈ 20.3 µM)	32 µg/mL (≈ 81.4 µM)	6.3	0%	0%	32.4 µg/mL (≈ 82.4 µM)	16 µg/mL (≈ 40.7 µM)	64 µg/mL (≈ 163 µM)	58 µg/mL (≈ 147 µM)	64 µg/mL (≈ 163 µM)	256 µg/mL (≈ 651 µM)	13.2 µg/mL (≈ 33.6 µM)	8 µg/mL (≈ 20.3 µM)	32 µg/mL (≈ 81.4 µM)	Range [25]: 64 µg/mL; Range [26]: 64 µg/mL; Range [27]: 32 µg/mL; Range [28]: 256 µg/mL

Source: ChEMBL document CHEMBL1135477, “Antifungal agents. 10. New derivatives of 1-[(aryl)[4-aryl-1H-pyrrol-3-yl]methyl]-1H-imidazole, synthesis, anti-candida activity, and quantitative structure-analysis relationship studies” (J Med Chem, 2002)
